Source: PubChem
Shown are actives, neighbours in structure and some others; about 2% of the full set was active somewhere.
APJ antagonist = antagonists of human apelin receptor APJ, primary screen, CHO-K1 cells, beta-arrestin complementation, luminescence; inhibition, % at 20 µM; 0.32% of 330,000 active;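 active = inhibition above about 40% at 20 µM, limit read from the data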;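 note: cells challenged with 10 nM apelin-13 agonist together with compound; plate controls were apelin-13 plus DMSO wells for no effect and DMSO wells lacking apelin-13 for full effect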
CXCR6 inh = CXCR6 receptor inhibitors, primary screen, cell-based, beta-arrestin, luminescence, CHO-K1 PathHunter, 1536-well. C-X-C chemokine receptor type 6 (Homo sapiens), O00574. inhibition, % at 20 µM. 0.36% of 360,000 active. AID 602244, 2012; in the data active = inhibition above about 34%, passing the limit was not always enough;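 note: antagonist mode with CXCL16 agonist at 10 nM final; 0% = 10 nM CXCL16 with DMSO and 100% = unstimulated wells without agonist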
Target sequence (O00574 whole entry, looked up): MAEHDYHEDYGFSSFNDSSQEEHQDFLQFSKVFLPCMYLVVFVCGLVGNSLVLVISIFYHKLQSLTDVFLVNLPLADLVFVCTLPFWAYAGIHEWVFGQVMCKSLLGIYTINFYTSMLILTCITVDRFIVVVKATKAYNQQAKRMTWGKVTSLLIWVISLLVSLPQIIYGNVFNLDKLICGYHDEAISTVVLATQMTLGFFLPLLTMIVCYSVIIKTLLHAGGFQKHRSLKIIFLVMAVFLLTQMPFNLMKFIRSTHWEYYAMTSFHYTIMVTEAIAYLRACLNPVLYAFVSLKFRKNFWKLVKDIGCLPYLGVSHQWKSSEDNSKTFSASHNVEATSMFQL
EBI2 block = EBI2 receptor antagonists, beta-arrestin recruitment, primary screen, cell-based, luminescence, 7a,25-OHC stimulation, uHTS. G-protein coupled receptor 183 (Homo sapiens), P32249. 7a,25-OHC stimulated. inhibition, % at 5 µM. 0.81% of 360,000 active; in the data active = inhibition above about 38%;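 note: enzyme fragment complementation signal reports receptor beta-arrestin coupling in cells; 0% = agonist plus DMSO wells and 100% = wells without agonist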
GAA850 FXN act = FXN promoter activators, primary screen, cell-based, luciferase luminescence, HEK293 lucGAA850 | HEK293 lucGAA850 FXN promoter luciferase reporter, 24 h; percent of 10 µM SAHA response | activation, % at 6 µM | 0.56% of 360,000 active;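 active = activation above the average of all compounds screened plus 3 SD, cutoff fixed separately per campaign, cut at about 7.5% in these data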;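 note: 0% = DMSO wells and 100% = 10 µM SAHA wells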
CCR6 antag = CCR6 receptor antagonists, primary screen, cell-based, CHO-K1, luminescence, beta-arrestin, uHTS; C-C chemokine receptor type 6 (Homo sapiens), P51684; CHO-K1 CCR6 PathHunter beta-arrestin, CCL20-stimulated; inhibition, % at 20 µM; 0.49% of 340,000 active; AID 493098, 2011;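 active = compounds whose inhibition of the agonist-driven luminescence signal at 20 µM reaches about 50%, limit read from the data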;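 note: cells stimulated with CCL20 at 14 nM final; plate controls were DMSO with CCL20 for no effect and DMSO without agonist for full effect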
APJ agonist = agonists of human apelin receptor APJ, primary screen, CHO-K1 cells, PathHunter beta-arrestin, luminescence; 0% DMSO wells, 100% apelin; activation, % at 20 µM; 0.11% of 330,000 active;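 active = activation more than six SD over the plate average, tested at 20 µM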;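 note: 0% = DMSO alone and 100% = apelin-13 at 10 nM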
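Test system – PathHunter CHO-K1 APJ (AGTRL-1) beta-arrestin reporter cells · Input – 1000 cells/well · Compound – single test compound dose, 20 µM final, 1% DMSO · Times – compound stimulation 90 min at 25 °C, detection 60 min · Technique – beta-gal luminescence · Read-out basis – APJ–arrestin association signal · Control set – negative DMSO alone, positive Apelin-13 at 10 nM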
APJ antag confirm = APJ antagonists blocking beta-arrestin recruitment, confirmation, cell-based, luminescence, single concentration, uHTS hits; shares compounds with APJ antagonist; antagonist mode; inhibition, % at 20 µM; 66% of 950 active; in the data active = inhibition above about 50%
Active calls of the source: *.

`Oc1c(C=Nc2cccc3cccnc23)sc2ccccc12` gave APJ antagonist 92*, APJ agonist -30 and APJ antag confirm 143*.
`CCOc1ccc(-c2nc(N)nc(C)c2-c2ccc(OC)c(OC)c2)c(O)c1` gave APJ antagonist 11, CXCR6 inh 12, EBI2 block 32, GAA850 FXN act -1, CCR6 antag 2 and APJ agonist 0.
For O=C(CN1C(=O)NC2(CCc3ccccc32)C1=O)NCC(=O)Nc1ccc(F)cc1 (centres undefined) the results were APJ antagonist -1, CXCR6 inh -1, EBI2 block -3, GAA850 FXN act 1, CCR6 antag 1 and APJ agonist -1.
For COc1ccc(-n2c(Cc3cccn3C)nnc2SCC(=O)Nc2cccc(NC(C)=O)c2)cc1 the results were APJ antagonist 14, CXCR6 inh 1, EBI2 block 0, GAA850 FXN act 1, CCR6 antag 2 and APJ agonist -5.
Screening Cc1cccc(N2CCN(C(=O)c3ccncc3)CC2)c1C returned APJ antagonist -10, CXCR6 inh 1, EBI2 block -8, GAA850 FXN act -2, CCR6 antag -9 and APJ agonist -2.
`Cc1ccc(S(=O)(=O)N2CCCC2CNC(=O)C(=O)Nc2ccc(F)cc2)cc1` (centres undefined) gave APJ antagonist 5, CXCR6 inh -6, EBI2 block 9, GAA850 FXN act -2, CCR6 antag 17 and APJ agonist -6.
O=C(CC1OC(=O)c2ccccc21)Nc1ccc(Cl)c(S(=O)(=O)N2CCCCC2)c1 (centres undefined) was read as APJ antagonist -63, CXCR6 inh 1, EBI2 block 2, GAA850 FXN act 1, CCR6 antag 12 and APJ agonist 10.
c1ccc(-c2nc(N3CCCCCC3)c3ccccc3n2)nc1 was read as APJ antagonist 49*, CXCR6 inh 13, EBI2 block -4, GAA850 FXN act -3, CCR6 antag 40, APJ agonist -8 and APJ antag confirm 62*.
CNc1cc(CSc2ccc(Cl)cc2)nc(C)n1 was read as APJ antagonist -5, CXCR6 inh 5, EBI2 block 5, GAA850 FXN act 6, CCR6 antag 12 and APJ agonist -4.
For CC(=O)N1c2ccc(S(=O)(=O)N3CCCCC3)cc2CC1C(=O)NCc1ccccc1C (centres undefined) the results were APJ antagonist 10, CXCR6 inh 15, EBI2 block 7, GAA850 FXN act -2, CCR6 antag 13 and APJ agonist 2.
Screening N#Cc1ccc(C(=O)OCC(=O)N2CCCC2)cc1 returned APJ antagonist 13, CXCR6 inh 1, EBI2 block -6, GAA850 FXN act -2, CCR6 antag -5 and APJ agonist -2.
Screening Cc1ccc(N(CCC#N)C(=O)COC(=O)C2CCN(S(=O)(=O)c3ccc4c(c3)OCCO4)CC2)cc1 returned APJ antagonist -1, CXCR6 inh 2, EBI2 block 12, GAA850 FXN act 0, CCR6 antag -1 and APJ agonist -7.
Screening COc1ccc(-c2nc3ccc(C)cn3c2NCc2ccccc2)cc1SC1CCCCC1 returned APJ antagonist -12, CXCR6 inh 7, EBI2 block -28, GAA850 FXN act -1, CCR6 antag 10 and APJ agonist 25.
For COc1cc(/C=C/c2ccc3cccc(OC)c3n2)c(O)c([N+](=O)[O-])c1 the results were APJ antagonist 44*, CXCR6 inh 42*, EBI2 block 25, GAA850 FXN act 0, CCR6 antag 54*, APJ agonist -7 and APJ antag confirm 74*.
CCCCOc1ccc(C(=O)N/C(=C/C=C/c2ccccc2)C(=O)NCCO)cc1 was read as APJ antagonist 43*, CXCR6 inh -4, EBI2 block 1, GAA850 FXN act -1, CCR6 antag 9, APJ agonist -2 and APJ antag confirm -14.
COc1cc(/C=C2/SC(=S)N(c3c(C)n(C)n(-c4ccccc4)c3=O)C2=O)ccc1O was read as APJ antagonist 53*, CXCR6 inh 51*, EBI2 block 18, GAA850 FXN act 1, CCR6 antag 51*, APJ agonist -6 and APJ antag confirm 92*.
`CC(C)CNC(=O)c1cc(-c2ccco2)on1` gave APJ antagonist -12, CXCR6 inh 4, EBI2 block -1, GAA850 FXN act 4, CCR6 antag 8 and APJ agonist -4.
`COc1ccc(CCn2c(=N)c(C(=O)NC3CCCC3)cc3c(=O)n4cccc(C)c4nc32)cc1` gave APJ antagonist 46*, CXCR6 inh 1, EBI2 block -3, GAA850 FXN act -1, CCR6 antag 0, APJ agonist 1 and APJ antag confirm -2.
Screening CCN1C(=O)[C@H]2[C@H]3CN=C(SCc4ccccc4)N3[C@@](C)(C(=O)OC)[C@H]2C1=O returned CXCR6 inh -4, EBI2 block -4, GAA850 FXN act 0 and CCR6 antag 9.
CCOC(=O)C1=CCN(S(=O)(=O)c2ccccc2F)C1c1cccc(Cl)c1 (centres undefined) was read as CXCR6 inh 4 and EBI2 block -26.
`N#C/C(=N/Nc1ccccc1[N+](=O)[O-])C(N)=S` gave APJ antagonist 40*, CXCR6 inh 18, EBI2 block -3, GAA850 FXN act 0, CCR6 antag 36, APJ agonist -9 and APJ antag confirm 105*.
For O=C(CCC(=O)c1cccs1)OCC(=O)c1ccc(Cl)s1 the results were APJ antagonist 41*, CXCR6 inh 10, EBI2 block 2, GAA850 FXN act 0, CCR6 antag 14, APJ agonist -2 and APJ antag confirm -2.
Oc1ccccc1N=Nc1nc(-c2ccccc2)c(-c2ccccc2)[nH]1 was read as APJ antagonist 62*, CXCR6 inh 33, EBI2 block 0, GAA850 FXN act -15, CCR6 antag 70*, APJ agonist -12 and APJ antag confirm 104*.
